Results from ChEMBL document CHEMBL1129454, “HIV protease inhibitory bis-benzamide cyclic ureas: a quantitative structure-activity relationship analysis” (J Med Chem, 1996).
pKi: −log10 of the molar value.

Key:
[1] = tested on: Human immunodeficiency virus 1; test: The concentration required to inhibit HIV-1 RNA synthesis by 90%. Viral RNA quantified by a sandwich hybridization assay; type: functional; settings: Human immunodeficiency virus 1
Procedure, shortened: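 Susceptible T-cell lines grown in individual microtiter wells were infected with HIV. Cell-associated viral RNA was measured by RNA hybridization 3 days after infection. […] Assay SD was <±37%. Cytotoxicity was scored separately by tetrazolium dye metabolism, because RNA assay results are valid only at non-cytotoxic doses.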

[2] = molecular target: T1, Human immunodeficiency virus type 1 protease (Human immunodeficiency virus 1, UniProt Q72874); test: Binding affinity for HIV-1 protease
Procedure, shortened: (§1)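 Cleavage products were separated by anion-exchange HPLC and the product quantified by fluorescence. Each compound was assayed at least twice and the mean reported; assay SD <±40%.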

[3] = molecular target: T1, Human immunodeficiency virus type 1 protease; test: Inhibitory activity against HIV-1 protease; procedure, shortened: as §1

Row | SMILES | IC90 [1] | pKi [2] | pKi [3]
1 | CCCCNC(=O)c1cccc(CN2C(=O)N(Cc3cccc(C(=O)NCCCC)c3)[C@H](Cc3ccccc3)[C@H](O)[C@@H](O)[C@H]2Cc2ccccc2)c1 | 255 nM | 9.37 | 9.37
2 | CC(C)(C)NC(=O)[C@@H]1C[C@@H]2CCCC[C@@H]2CN1C[C@@H](O)[C@H](Cc1ccccc1)NC(=O)[C@H](CC(N)=O)NC(=O)c1ccc2ccccc2n1 | 10.4 nM |  | 
3 | Cc1cccc(NC(=O)c2cccc(CN3C(=O)N(Cc4cccc(C(=O)Nc5cccc(C)n5)c4)[C@H](Cc4ccccc4)[C@H](O)[C@@H](O)[C@H]3Cc3ccccc3)c2)n1 | 3.2 nM | 10.70 | 10.70
4 | CCCNC(=O)c1cccc(CN2C(=O)N(Cc3cccc(C(=O)NCCC)c3)[C@H](Cc3ccccc3)[C@H](O)[C@@H](O)[C@H]2Cc2ccccc2)c1 | 259 nM | 9.55 | 9.44
5 | O=C(Nc1ccncc1)c1cccc(CN2C(=O)N(Cc3cccc(C(=O)Nc4ccncc4)c3)[C@H](Cc3ccccc3)[C@H](O)[C@@H](O)[C@H]2Cc2ccccc2)c1 | 93.7 nM | 9.39 | 9.39
6 | O=C(Nc1nncs1)c1cccc(CN2C(=O)N(Cc3cccc(C(=O)Nc4nncs4)c3)[C@H](Cc3ccccc3)[C@H](O)[C@@H](O)[C@H]2Cc2ccccc2)c1 | 51.3 nM |  | 9.96
7 | O=C(NCC(F)(F)F)c1cccc(CN2C(=O)N(Cc3cccc(C(=O)NCC(F)(F)F)c3)[C@H](Cc3ccccc3)[C@H](O)[C@@H](O)[C@H]2Cc2ccccc2)c1 | 92.5 nM | 9.68 | 9.68
8 | O=C1N(Cc2ccc(CO)cc2)[C@H](Cc2ccccc2)[C@H](O)[C@@H](O)[C@@H](Cc2ccccc2)N1Cc1ccc(CO)cc1 [DMP-323] | 115 nM |  | 
9 | O=C(Nc1nc2ccccc2[nH]1)c1cccc(CN2C(=O)N(Cc3cccc(C(=O)Nc4nc5ccccc5[nH]4)c3)[C@H](Cc3ccccc3)[C@H](O)[C@@H](O)[C@H]2Cc2ccccc2)c1 | 3.9 nM |  | 
10 | CC(C)(C)NC(=O)[C@@H]1CN(Cc2cccnc2)CCN1C[C@@H](O)C[C@@H](Cc1ccccc1)C(=O)NC1c2ccccc2C[C@H]1O (single isomer, unassigned) | 50 nM |  | 
11 | O=C(Nc1nccs1)c1cccc(CN2C(=O)N(Cc3cccc(C(=O)Nc4nccs4)c3)[C@H](Cc3ccccc3)[C@H](O)[C@@H](O)[C@H]2Cc2ccccc2)c1 | 1.7 nM |  | 
12 | Cc1coc(NC(=O)c2cccc(CN3C(=O)N(Cc4cccc(C(=O)Nc5nc(C)co5)c4)[C@H](Cc4ccccc4)[C@H](O)[C@@H](O)[C@H]3Cc3ccccc3)c2)n1 | 59.6 nM |  | 10.19
13 | CC(C)CN(C[C@@H](O)[C@H](Cc1ccccc1)NC(=O)O[C@H]1CCOC1)S(=O)(=O)c1ccc(N)cc1 | 46 nM |  | 
14 | O=C(Nc1nnc(C(F)(F)F)s1)c1cccc(CN2C(=O)N(Cc3cccc(C(=O)Nc4nnc(C(F)(F)F)s4)c3)[C@H](Cc3ccccc3)[C@H](O)[C@@H](O)[C@H]2Cc2ccccc2)c1 | 74.8 nM |  | 9.74
15 | Cc1cnc(NC(=O)c2cccc(CN3C(=O)N(Cc4cccc(C(=O)Nc5ncc(C)s5)c4)[C@H](Cc4ccccc4)[C@H](O)[C@@H](O)[C@H]3Cc3ccccc3)c2)s1 | 17.8 nM |  | 10.85
16 | CNC(=O)c1cccc(CN2C(=O)N(Cc3cccc(C(=O)NC)c3)[C@H](Cc3ccccc3)[C@H](O)[C@@H](O)[C@H]2Cc2ccccc2)c1 (stereo in doubt; 31) |  |  | 8.72
17 | Cc1csc(NC(=O)c2cccc(CN3C(=O)N(Cc4cccc(C(=O)Nc5nc(C)cs5)c4)[C@H](Cc4ccccc4)[C@H](O)[C@@H](O)[C@H]3Cc3ccccc3)c2)n1 | 4.1 nM |  | 10.60
18 | CC(C)c1nc(CN(C)C(=O)N[C@H](C(=O)N[C@@H](Cc2ccccc2)C[C@H](O)[C@H](Cc2ccccc2)NC(=O)OCc2cncs2)C(C)C)cs1 [RITONAVIR] | 76 nM |  | 
19 | O=C(Nc1ncc[nH]1)c1cccc(CN2C(=O)N(Cc3cccc(C(=O)Nc4ncc[nH]4)c3)[C@H](Cc3ccccc3)[C@H](O)[C@@H](O)[C@H]2Cc2ccccc2)c1 | 45.5 nM |  | 10.85
